ChEMBL document CHEMBL2424551, “Synthesis, in vitro evaluation and molecular modelling of naphthalimide analogue as anticancer agents” (2013)
The source made the active and inactive calls. The rule behind the calls is not given here.

Tests used:
DNA [1] = experiment: Binding affinity to calf thymus DNA assessed as DNA intercalation at 50 uM by UV-visible spectrophotometry; type: nucleic-acid assay; conditions: Bos taurus
In short: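 ct-DNA titrated (4–100 µM) into phosphate-buffered solution (pH 7.0) of compound at 50 µM; absorption spectra recorded by UV–visible spectrophotometry, tracking band shift and hypochromism.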

DNA [2] = experiment: Binding affinity to calf thymus DNA assessed as change in melting temperature by thermal denaturation assay; type: nucleic-acid assay; conditions: Bos taurus
DNA [3] = experiment: Binding affinity to calf thymus DNA assessed as DNA intercalation at 50 uM by fluorescence spectrophotometry; type: nucleic-acid assay; conditions: Bos taurus
In short: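 Fluorescence titration: increasing ct-DNA added to compound in phosphate buffer (pH 7.0); decrease in emission band at 500 nm monitored; binding constant derived from titration data by Benesi–Hildebrand method.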

HCC 2998 = experiment: Growth inhibition of human HCC2998 cells at 10 uM after 48 hrs by SRB assay; type: functional
In short: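 Cells grown in RPMI 1640 with 5% FBS and 2 mM L-glutamine, plated at 5000–40,000 cells/well by doubling time and preincubated 24 h (37 °C, 5% CO2); a time-zero plate is TCA-fixed. Single dose added, then 48 h incubation. Fixed with cold TCA, stained with 0.4% SRB, dye solubilized in 10 mM Tris base, absorbance at 515 nm; percent growth vs time-zero and untreated control.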

Row | SMILES | Activity (DNA [1]) | ΔTm (DNA [2]) [°C] | Activity (DNA [3]) | growth inhibition (GI) (HCC 2998)
1 | Nc1ccc(Sc2ccc3c4c2cccc4c(=O)n2c4ccccc4nc32)cc1 | Active | 8.2 | Active | –
2 | O=c1[nH]cc(F)c(=O)[nH]1 [FLUOROURACIL] | – | – | – | Active
